A selection: hits, their analogues and other compounds. The true share with any hit is near 4.3%.
TAAR1 ag: human TAAR1 agonism; CHO RD-HGA16 TAAR1, Fluo-8 calcium fluorescence; vehicle wells 0%, saturating PEA agonist 100%; activation, % at 3 µM; AID 624467; Q96RJ0; actives 0.99% (n = 360,000);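 active means activation above the mean activation of all test compounds in the run plus 3 SD, cut at about 38% in these data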
Target sequence (Q96RJ0 whole entry, looked up): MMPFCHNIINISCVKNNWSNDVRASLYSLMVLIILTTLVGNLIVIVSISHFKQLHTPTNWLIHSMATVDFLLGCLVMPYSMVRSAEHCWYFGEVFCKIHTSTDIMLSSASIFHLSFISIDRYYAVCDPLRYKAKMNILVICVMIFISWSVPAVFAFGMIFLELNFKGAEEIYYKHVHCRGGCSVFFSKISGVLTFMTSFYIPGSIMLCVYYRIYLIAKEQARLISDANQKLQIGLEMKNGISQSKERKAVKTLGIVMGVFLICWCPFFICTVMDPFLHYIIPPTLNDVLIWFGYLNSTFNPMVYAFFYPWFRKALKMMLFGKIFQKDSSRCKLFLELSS
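Assay system – CHO-derived RD-HGA16 cells with stable Gα16 and human TAAR1 · Compound dosing – one-point dosing at 3 µM (nominal) · Incubation – 17-24 h seeding, 75 min 37 °C dye, 30 min RT · Measured by – kinetic Fluo-8 calcium fluorescence · Control set – DMSO vehicle as 0%, PEA at EC100 as 100% · Repeats – single well for each compound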
B2AR ag: human beta-2 adrenergic receptor agonism by FAP; AID 504454; response, % (no concentration beside the values); actives 0.43% (n = 340,000); Am2.2-beta2AR cells, FAP receptor internalization, flow cytometry;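 active means response above a set limit, near 3 SD of response in nonfluorescent compounds, cut at about 42% in these data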
HTR2A ag: agonists of mouse serotonin 5-HT2A receptor (HTR2A); P35363; CHO-K1 mHTR2A beta-arrestin complementation, luminescence; percent of 30 µM serotonin response; activation, % at 7.6 µM; actives 0.66% (n = 360,000);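 active means activation above a run cutoff, the mean activation of all tested compounds plus 3 SD, cut at about 14% in these data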;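 further: 0% = plate median of compound wells and 100% = 30 µM serotonin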
MC4R antag cAMP: blocks human MC4R cAMP signaling. actives 0.48% (n = 360,000). MC4R-expressing cells, MTII-stimulated cAMP, LANCE TR-FRET. P32245. inhibition, % at 6.5 µM. AID 540295;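 active means inhibition above its plate's cutoff, the mean of tested wells on that plate plus 3 SD, cut at about 29% in these data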;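 further: 0% = Melanotan II alone and 100% = Melanotan II plus saturating MCL0020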
Target sequence (P32245 whole entry, looked up): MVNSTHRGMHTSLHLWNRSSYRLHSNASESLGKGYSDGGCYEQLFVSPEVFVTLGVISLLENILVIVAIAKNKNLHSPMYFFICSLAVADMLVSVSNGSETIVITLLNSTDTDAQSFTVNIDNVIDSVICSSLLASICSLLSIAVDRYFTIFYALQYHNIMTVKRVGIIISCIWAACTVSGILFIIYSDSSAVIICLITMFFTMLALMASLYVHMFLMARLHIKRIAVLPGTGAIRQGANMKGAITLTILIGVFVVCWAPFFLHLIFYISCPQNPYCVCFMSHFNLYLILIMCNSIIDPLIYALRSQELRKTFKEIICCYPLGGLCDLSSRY
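Assay system: U2OS cells stably expressing human melanocortin 4 receptor (MC4R) / Dosing: 6.5 µM / Timing: compound 30 min, challenge 1 h, detection 1 h / Measured by: Eu-cAMP/anti-cAMP TR-FRET, emission 671 nm / Replicates: singlicate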
MC4R barr agon: agonists of human melanocortin 4 receptor (MC4R) beta-arrestin | P32245 | U2OS MC4R beta-arrestin complementation, luminescence; percent of melanotan II response, DMSO zero | activation, % at 8.9 µM | actives 0.98% (n = 360,000) | AID 540308;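 active means activation above a per-plate cutoff, the mean activation of sample wells on that plate plus 3 SD, cut at about 8% in these data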
TAAR1 antagonist: antagonists of human TAAR1; CHO RD-HGA16 TAAR1, Fluo-8 calcium fluorescence, antagonist; inhibition, % at 3 µM; actives 1.5% (n = 360,000); AID 624466;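 active means inhibition above a per-plate cutoff, the mean inhibition of test compounds on that plate plus 3 SD, cut at about 49% in these data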;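 further: 0% = DMSO plus EC80 beta-PEA response and 100% = DMSO alone without agonist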
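Material: RD-HGA16 CHO cells with stable hTAAR1 and Gα16; Dosing: single nominal final test compound concentration of 3 µM; Schedule: seeding 17-24 h prior, 75-min 37 °C, 30-min RT dye loading; Detection: kinetic Fluo-8 calcium fluorescence measurement; Measure: % inhibition from peak post-agonist over basal fluorescence ratio; Benchmarks: vehicle and agonist controls.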
* = called active by the depositor; . = no result given.

SMILES | TAAR1 ag | B2AR ag | HTR2A ag | MC4R antag cAMP | MC4R barr agon | TAAR1 antagonist
COCCN1Cc2cc(C(=O)OC)c3c(c2C1=O)c1cc(F)ccc1n3S(=O)(=O)c1ccc(C)cc1 | -2 | . | . | . | . | -47
COc1cccc2cc(C(C)N(CCCN3CCOCC3)C(=S)Nc3cccc(C)c3C)oc12 (configuration not stated) | 39* | 0 | -1 | 3 | 0 | -48
CCOC(=O)Cn1nc(-c2ccccc2)c2cnc3ccc(CC)cc3c21 | 2 | -6 | 1 | 23 | 8.4* | 28
CC1=C(C(=O)N(C(C)C)C(C)C)CC(CC(=O)NCc2ccco2)C(=O)N1Cc1ccc(F)cc1 (configuration not stated) | -2 | . | 1 | . | . | -8
COc1ccc(CNC(=O)N(C)C[C@@H]2OCc3ccccc3-c3c(n(C)c4ccccc34)C(=O)N([C@@H](C)CO)C[C@@H]2C)cc1 | 0 | . | . | . | . | -22
CCc1ccc2nc(SCC(=O)Nc3nnc(C)s3)c(C)cc2c1 | 2 | -14 | 4 | -1 | 3 | 15
Cc1nn(C2CCS(=O)(=O)C2)c(Cl)c1/C=C/C(=O)OCC(=O)Nc1ccccc1OC(F)F (configuration not stated) | 2 | 1 | 3 | -3 | 0 | 4
CCC(=O)OCCNc1cc(Sc2nc3ccccc3[nH]2)c2nonc2c1[N+](=O)[O-] | 11 | 78* | -2 | -24 | -2 | 20
Cc1cccc(CN2CCC(Oc3ccc(C(=O)N4CCCC4)cc3)CC2)n1 | 1 | 3 | 0 | 4 | 0 | -15
COc1ccccc1/C=N/NC(=O)c1ccc(NC(=O)c2ccccc2Br)cc1 | 11 | -16 | -1 | 0 | -1 | 51*
O=C(NN1C(=O)C2C3C=CC(C3)C2C1=O)c1cccc(Cl)c1 (configuration not stated) | 2 | -5 | -1 | 6 | -3 | -9
CC(=O)OCCn1c2nc(=O)[nH]c(=O)c-2nc2cc(C)c(C)cc21 | 138* | -53 | 5 | -25 | 0 | 67*
CC(C)(C)SC(=O)C[C@@H]1NS(=O)(=O)OC2CCCCC21 (some centres not stated) | 8 | -4 | -2 | 6 | -1 | -12
COc1ccc(CNS(=O)(=O)c2cc(Cl)ccc2N2CC[C@@H](O)C2)cc1 | 7 | . | . | . | . | 16
COc1ccc(-c2nc(NC(=O)c3[nH]c(C)c(C(C)=O)c3C)sc2C)cc1 | 46* | 6 | -5 | 3 | 1 | 88*
O=C(CCCc1ccccc1)Nc1ccc2c(c1)OCCO2 | 1 | -9 | -6 | 0 | 1 | -5
CCOC(=O)C1=C(C)N2C(=C(C#N)[C@@H]1c1ccc(C(=O)OC)cc1)SC[C@@]2(O)C(C)(C)C | 4 | -4 | -8 | 33* | 0 | -20
COC(=O)c1c(NC(=O)COC(=O)CCNS(=O)(=O)c2ccccc2)sc(C)c1C | 1 | 8 | -5 | 9 | -2 | -18
O=C(COc1ccc(Br)cc1Cl)NC(=S)Nc1ccccn1 | 1 | 7 | 4 | -1 | 1 | -25
CC(C)c1ccc(O)c(NC(=S)NC(=O)c2ccc3c(c2)OCO3)c1 | 0 | 2 | -15 | -5 | 11* | -36
CC(C)(C)C1CCc2c(sc(NC(=O)c3cc(C4CC4)on3)c2C#N)C1 (configuration not stated) | 0 | -15 | 0 | -6 | 0 | -4
CCCN1C(=O)c2ccc(C(=O)Nc3ccccc3C(=O)O)cc2C1=O | 0 | 4 | 14 | 23 | -1 | -22
O=C(Nc1nccs1)C(Br)C(Br)c1ccccc1 (configuration not stated) | 28 | -9 | 6 | -16 | 2 | 2
Cc1[nH]c2ccccc2c1/C=N/NC(=O)c1cc(-c2cccs2)[nH]n1 | 16 | 33 | -6 | -9 | 6 | 58*
CCn1nc(NS(=O)(=O)c2ccc(NC(C)=O)cc2)c2cc3ccc(C)cc3nc21 | 12 | 15 | 4 | 15 | -2 | -22
SMILES | TAAR1 ag | B2AR ag | HTR2A ag | MC4R antag cAMP | MC4R barr agon | TAAR1 antagonist
C/C(=N/OCc1ccc(Br)cc1)c1ccccn1 | 15 | -6 | 0 | -3 | 8.6* | -6
O=C(NCc1nc2ccccc2[nH]1)c1ccc(Cl)c(S(=O)(=O)N2CCCC2)c1 | 6 | -6 | -2 | 7 | -3 | 16
COc1cccc(C(=O)O/N=C(\N)c2ccc([N+](=O)[O-])cc2)c1OC | -2 | 5 | 10 | 1 | 8.6* | 22
CCCNNC(=O)C(O)(c1ccccc1)c1ccccc1 | -1 | 4 | 4 | -6 | 4 | 5
Cc1ccc(-c2ccc(CN3C(C)C(=O)N(Cc4cn(CCC5OCCO5)nn4)CCS3(=O)=O)cc2)cc1 (configuration not stated) | 7 | . | -1 | 0 | 0 | -1
CC1(C)CC2CC(C)(CN2C(=O)c2cc(-c3ccc(O)cc3)on2)C1 (configuration not stated) | 14 | 25 | 7 | -8 | 8.9* | 10
O=C1C=CC(=O)c2c(O)c(N3CCN(CCO)CC3)c(Cl)c(O)c21 | 8 | 100* | 8 | -21 | -2 | 7
COc1cccc(N2CCN(c3ncnc4c3[nH]c3ccccc34)CC2C)c1 (configuration not stated) | 16 | . | . | . | . | 89*
CCc1ccc(N/C(SCc2ccccc2C)=C(/C#N)C(=O)NCc2ccco2)cc1 | 1 | 5 | -5 | 6 | 3 | 51*
COc1ccccc1-c1cc(C(F)(F)F)nc(S(=O)(=O)CCCC(=O)NCc2ccc(F)cc2)n1 | 0 | 37 | 5 | 12 | -2 | 0
O=C(C1CCCN(S(=O)(=O)c2cccc3nonc23)C1)N1CCN(c2cccc(Cl)c2)CC1 (configuration not stated) | 10 | 8 | 3 | 9 | 0 | 49*
CCOC(=O)c1c(C)[nH]c(C(=O)CN2CC(C)OC(C)C2)c1C (configuration not stated) | 21 | 3 | 17* | 8 | 3 | -19
Cc1c(NCc2cc(Cl)cc(Cl)c2O)c(=O)n(-c2ccccc2)n1C | 7 | 4 | -2 | 5 | 0 | 16
COc1ccc(C(=O)c2sc3nc(-c4ccc(OC)cc4)ccc3c2N)cc1 | 9 | -36 | 6 | 19 | 9.2* | 15
COc1ccc(NC(=O)c2ccc(-c3ccc(OC)cc3)s2)cc1 | 2 | 9 | 0 | -8 | 8.5* | -15
CCN(CC)CCOc1ccc(/C(=C(\Cl)c2ccccc2)c2ccccc2)cc1 | 31 | 60* | -1 | 6 | 2 | 16
Cc1ccc(-n2c(N)c(C(=O)Nc3c(C)n(C)n(-c4ccccc4)c3=O)c3nc4ccccc4nc32)cc1 | 5 | 68* | -3 | 27 | 8 | 28
O=C(CC1C(=O)NCCN1Cc1c(F)cccc1Cl)NCc1ccccc1 (configuration not stated) | 0 | 9 | 9 | 24 | 1 | 6
CC(NCC(O)COC1CCC(C(C)(C)C)CC1)c1ccccc1 (configuration not stated) | 44* | 24 | 3 | 7 | 6 | 1
CN1CCN(C(=O)c2cc3c(c(-c4cccc(-c5cc6ccccc6o5)c4)n2)[C@H](CCO)N(S(=O)C(C)(C)C)C3)CC1 (some centres not stated) | 21 | . | -2 | . | . | 50*
CCOC(=O)CSc1nc(N)c(C#N)c(-c2ccc(OCC)cc2)c1C#N | 9 | 8 | -2 | 23 | 9.4* | 33
C[C@@H](C[C@@H](O)[C@H](O)C(C)(C)O)[C@@H]1CC[C@]2(C)C3=CC[C@H]4C(C)(C)C(=O)CC[C@]4(C)[C@H]3CC[C@@]12C | 4 | 5 | 3 | 4 | 9.4* | -10

Assay outcomes (PubChem)
